One data set has as its target Cannabinoid receptor 1 (Homo sapiens, UniProt P21554). Briefly: Displacement of [3H]CP55940 from recombinant human CB1 receptor expressed in HEK293 cell membranes measured after 90 mins. The method in brief: (§1)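 Membranes from HEK-293 cells stably expressing human recombinant CB1 (Bmax 2.5 pmol/mg protein) or CB2 (Bmax 4.7 pmol/mg protein). [3H]-CP-55,940 was used at 0.14 nM for CB1 (Kd 0.18 nM) and 0.084 nM for CB2 (Kd 0.31 nM), with increasing test concentrations, 90 min at 30 °C. Non-specific binding was set with 10 μM WIN 55212-2. Ki came from IC50 via Cheng–Prusoff; n ≥ 3, mean ± SEM. SI = CB1 Ki / CB2 Ki.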
(In a radioligand displacement assay an active substance lowers the binding of a labelled ligand.)

Data set [1] has as its target Cannabinoid receptor 1 (CB1) (Homo sapiens, UniProt P21554). Description: Displacement of [3H]CP55940 from recombinant human CB1 receptor expressed in HEK293 cell membranes at 10 uM measured after 90 mins relative to control. The note with it: probe [3H]CP55940.
Data set [2] deals with T1, Cannabinoid receptor 2 (Homo sapiens, UniProt P34972). Briefly: Displacement of [3H]CP55940 from recombinant human CB2 receptor expressed in HEK293 cell membranes measured after 90 mins. In short, it runs like this: as §1
The target of data set [3] is T1, Cannabinoid receptor 2. Description: Displacement of [3H]CP55940 from recombinant human CB2 receptor expressed in HEK293 cell membranes at 10 uM measured after 90 mins relative to control.
Another data set is filed under the species Homo sapiens. Description: Selectivity index, ratio of Ki for displacement of [3H]CP55940 from recombinant human CB1 receptor expressed in HEK293 cell membranes to Ki for displacement of [3H]CP55940 from recombinant human CB2 receptor expressed in HEK293 cell membranes. The method in brief: as §1
Data set [4] has as its target T1, Cannabinoid receptor 2. Briefly: Antagonist/inverse agonist activity at recombinant human CB2 receptor expressed in HEK293 cell membranes assessed as increase in NKH-477-induced cAMP accumulation measured after 30 mins by luminescence assay. Type of data set: functional, cell-based. (In general: cAMP levels reflect the balance of adenylyl cyclase and phosphodiesterase activity.)

For data set [5], the target named is T1, Cannabinoid receptor 2. Description: Antagonist/inverse agonist activity at recombinant human CB2 receptor expressed in HEK293 cell membranes assessed as increase in NKH-477-induced cAMP accumulation preincubated followed by CB2 agonist JWH-133 addition and measured after 30 mins by luminescence assay. The class given is functional, cell-based.

Calls of active or inactive are those of the source. The rule behind the calls is not given here. Where only a bound is given, the exact number is not on record here.

This is an account of results in ChEMBL document CHEMBL4368878 (Medchemcomm, 2018).

One may read the Ki as a dissociation constant, usually derived from enzyme kinetics or from competition with a known ligand. A word on the inhibition: it is the change of the read-out against control, counted positive when it falls.

Chain of Cannabinoid receptor 1 (CB1) (P21554 whole entry): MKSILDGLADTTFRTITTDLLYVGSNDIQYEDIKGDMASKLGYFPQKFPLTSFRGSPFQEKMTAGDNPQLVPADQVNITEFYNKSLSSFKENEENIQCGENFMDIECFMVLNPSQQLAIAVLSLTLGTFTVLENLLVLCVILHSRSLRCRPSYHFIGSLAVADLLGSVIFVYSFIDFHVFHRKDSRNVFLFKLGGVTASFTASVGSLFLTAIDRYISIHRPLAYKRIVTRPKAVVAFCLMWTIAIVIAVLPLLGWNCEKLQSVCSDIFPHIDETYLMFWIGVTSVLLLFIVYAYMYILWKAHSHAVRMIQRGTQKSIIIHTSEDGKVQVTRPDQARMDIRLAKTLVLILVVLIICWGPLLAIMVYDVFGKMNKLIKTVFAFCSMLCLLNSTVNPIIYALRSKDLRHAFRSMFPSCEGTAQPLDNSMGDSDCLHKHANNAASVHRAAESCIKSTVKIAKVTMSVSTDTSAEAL
Chain of Cannabinoid receptor 1 (P21554 whole entry): as above
T1 sequence (P34972 whole entry): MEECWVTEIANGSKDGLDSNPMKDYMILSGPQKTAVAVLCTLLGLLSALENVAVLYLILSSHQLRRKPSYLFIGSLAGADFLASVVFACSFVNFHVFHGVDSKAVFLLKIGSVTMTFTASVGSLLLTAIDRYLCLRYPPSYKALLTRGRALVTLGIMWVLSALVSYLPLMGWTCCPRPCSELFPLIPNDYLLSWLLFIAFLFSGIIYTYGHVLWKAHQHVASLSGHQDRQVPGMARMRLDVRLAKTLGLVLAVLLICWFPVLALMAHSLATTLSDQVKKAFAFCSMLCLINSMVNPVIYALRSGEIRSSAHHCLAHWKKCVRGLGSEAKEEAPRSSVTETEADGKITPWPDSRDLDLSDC

For the compound `CCN(CC)CCCn1c(Cc2ccc(OC)cc2)nc2cc(C(F)(F)F)ccc21`, the Ki at Cannabinoid receptor 1 and at Cannabinoid receptor 2 [2] was over 10 µM each time. For the same compound, the inhibition at 1.5 h, 10 µM in data set [1] was 19.2%. For the same compound, the inhibition on Cannabinoid receptor 2 [3] worked out at 16.8%.
On to `CCN(CC)CCn1c(-c2ccc(OC)cc2)nc2cc(C(F)(F)F)ccc21`, for which the Ki at Cannabinoid receptor 1 and at Cannabinoid receptor 2 [2] was over 10 µM throughout. Also, in data set [1], the inhibition at 1.5 h, 10 µM was found to be 1.95%. In addition, on Cannabinoid receptor 2 [3], the inhibition was found to be 46.9%.
On to `CCN(CC)CCCn1c(Cn2nc3ccccc3n2)nc2cc(C(C)=O)ccc21`, for which the Ki at Cannabinoid receptor 1 and on Cannabinoid receptor 2 [2] was over 10 µM throughout. Further, in data set [1], the inhibition at 1.5 h, 10 µM was found to be 15%. Further, the inhibition on Cannabinoid receptor 2 [3] was 17.5%.
With `CCCCn1c(Cc2ccc(Cl)c(Cl)c2)nc2cc(C(F)(F)F)ccc21`, the Ki worked out at 10 µM at Cannabinoid receptor 1 and 0.37 µM on Cannabinoid receptor 2 [2]. Besides, the inhibition at 1.5 h, 10 µM in data set [1] amounted to 53.9%. Further, at Cannabinoid receptor 2 [3], the inhibition was found to be 94.3%. The Ratio Ki in the data set listed under Homo sapiens was 27. Besides, the result at Cannabinoid receptor 2 [4] and at Cannabinoid receptor 2 [5] was Active.
On to `COc1ccc(Cc2nc3cc(C(C)=O)ccc3n2C[C@@H]2CCCN3CCCC[C@H]23)cc1`, for which the Ki on Cannabinoid receptor 1 and at Cannabinoid receptor 2 [2] was over 10 µM throughout. Moreover, the inhibition at 1.5 h, 10 µM in data set [1] turned out to be 47.6%. Further, the inhibition on Cannabinoid receptor 2 [3] is 15.6%.
For `COCCn1c(Cc2ccc(Cl)c(Cl)c2)nc2cc(C(F)(F)F)ccc21`, the Ki on Cannabinoid receptor 1 is over 10 µM; at Cannabinoid receptor 2 [2] it was 10 µM. Besides, in data set [1], the inhibition at 1.5 h, 10 µM is 41.4%. Besides, at Cannabinoid receptor 2 [3], the inhibition was determined as 53.8%. Besides, the Ratio Ki in the data set listed under Homo sapiens is over 1.
Regarding `Clc1ccc2c(c1)nc(Cn1nc3ccccc3n1)n2CC[C@@H]1CCCN2CCCC[C@H]12`, the Ki on Cannabinoid receptor 1 and on Cannabinoid receptor 2 [2] was over 10 µM each time. The inhibition at 1.5 h, 10 µM in data set [1] worked out at 17.6%. On Cannabinoid receptor 2 [3], the inhibition was 10.1%.
Regarding `COc1ccc(Cc2nc3cc(C(F)(F)F)ccc3n2C[C@@H]2CCCN3CCCC[C@H]23)cc1`, the Ki on Cannabinoid receptor 1 and at Cannabinoid receptor 2 [2] was over 10 µM in each case. In addition, in data set [1], the inhibition at 1.5 h, 10 µM worked out at 5.5%. Besides, the inhibition at Cannabinoid receptor 2 [3] amounted to 19.7%.
